# Data taken from ChEMBL document CHEMBL4368918, “Structure-Based Design of Inhibitors Selective for Human Proteasome β2c or β2i Subunits” (J Med Chem, 2019).
# The source made the active and inactive calls. No cut-off for these calls is given here.
# Tests used:
# [1] = biological target: T1, Proteasome subunit beta type-10 (Homo sapiens, UniProt P40306); test: Inhibition of 20S immunoproteasome beta 2 (unknown origin) by cell based ABPP assay
# T1 sequence (P40306 whole entry): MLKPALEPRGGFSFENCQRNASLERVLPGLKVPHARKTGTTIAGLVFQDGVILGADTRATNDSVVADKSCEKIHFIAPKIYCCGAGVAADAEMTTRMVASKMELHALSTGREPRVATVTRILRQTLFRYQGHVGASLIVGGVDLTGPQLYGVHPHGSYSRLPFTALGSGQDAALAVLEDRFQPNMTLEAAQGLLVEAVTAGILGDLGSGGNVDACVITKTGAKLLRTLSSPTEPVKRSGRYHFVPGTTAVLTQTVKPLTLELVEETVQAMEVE
# Summary of the method: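 Living RPMI-8226 cells, (5–8) ×10^5 cells/mL, exposed to inhibitor 1 h at 37 °C, washed, lysed in digitonin buffer 1 h on ice; residual activity labelled with cocktail ABPs, SDS-PAGE in-gel fluorescence, bands divided by mock, Coomassie staining to correct loading. IC50 from mean of three independent experiments.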
# [2] = organism: Homo sapiens; test: Selectivity ratio of IC50 for 20S immunoproteasome beta 2 (unknown origin) to IC50 for 20S constitutive proteasome beta 2 trypsin-like activity (unknown origin)
# [3] = biological target: T1, Proteasome subunit beta type-10; test: Inhibition of 20S immunoproteasome beta 2 in human Raji cell lysates after 1 hr by competitive ABPP assay; type: subcellular, Lysate
# [4] = biological target: T2, Proteasome Macropain subunit MB1 (Homo sapiens, UniProt P28074); test: Inhibition of 20S constitutive proteasome beta 5 chymotrypsin-like activity in human RPMI8226 cell lysates after 1 hr by coomassie brilliant blue staining-based fluorescence assay; type: subcellular, Lysate
# T2 sequence (P28074 whole entry): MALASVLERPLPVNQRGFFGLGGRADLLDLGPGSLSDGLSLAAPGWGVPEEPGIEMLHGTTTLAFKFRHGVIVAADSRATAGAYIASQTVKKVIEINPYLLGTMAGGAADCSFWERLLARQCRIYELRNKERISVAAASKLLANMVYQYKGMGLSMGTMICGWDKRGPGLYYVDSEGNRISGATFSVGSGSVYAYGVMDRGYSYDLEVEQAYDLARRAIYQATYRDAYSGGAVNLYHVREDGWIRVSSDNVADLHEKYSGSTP
# Summary of the method: (§1)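 Cells at (5–8)×10⁵ cells/mL were exposed to inhibitor for 1 h at 37 °C, washed in PBS and lysed on ice for 1 h in digitonin/ATP buffer. Residual activity was read by cocktail-ABP labeling, SDS-PAGE and fluorescence densitometry relative to mock, with Coomassie staining correcting for loading. IC50 came from three independent experiments.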
# [5] = biological target: T2, Proteasome Macropain subunit MB1; test: Inhibition of 20S constitutive proteasome beta 5 chymotrypsin-like activity in human Raji cell lysates after 1 hr by competitive ABPP assay; type: subcellular, Lysate
# [6] = biological target: T3, Proteasome subunit beta type-8 (Homo sapiens, UniProt P28062); test: Inhibition of 20S immunoproteasome beta 5 in human Raji cell lysates after 1 hr by competitive ABPP assay; type: subcellular, Lysate
# T3 sequence (P28062 whole entry): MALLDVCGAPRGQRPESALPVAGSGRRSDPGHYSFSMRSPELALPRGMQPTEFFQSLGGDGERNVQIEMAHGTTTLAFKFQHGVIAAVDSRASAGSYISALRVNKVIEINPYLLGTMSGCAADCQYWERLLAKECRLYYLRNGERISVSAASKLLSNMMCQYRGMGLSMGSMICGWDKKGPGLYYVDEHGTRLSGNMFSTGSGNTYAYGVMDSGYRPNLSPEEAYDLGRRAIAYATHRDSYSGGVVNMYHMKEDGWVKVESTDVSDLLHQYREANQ
# [7] = biological target: T4, Proteasome subunit beta type-6 (Homo sapiens, UniProt P28072); test: Inhibition of 20S constitutive proteasome beta 1 caspase-like activity in human Raji cell lysates after 1 hr by competitive ABPP assay; type: subcellular, Lysate
# T4 sequence (P28072 whole entry): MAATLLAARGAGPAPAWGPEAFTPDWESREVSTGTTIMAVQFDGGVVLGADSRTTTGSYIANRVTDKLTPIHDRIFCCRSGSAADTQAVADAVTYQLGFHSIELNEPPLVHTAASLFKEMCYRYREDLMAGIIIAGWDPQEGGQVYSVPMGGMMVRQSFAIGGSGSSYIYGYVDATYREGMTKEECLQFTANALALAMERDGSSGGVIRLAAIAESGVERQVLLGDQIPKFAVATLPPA
# Summary of the method: (§2)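 Raji cells were sonicated in 3 volumes of Tris pH 7.5 lysis buffer containing DTT, MgCl₂, sucrose, 2 mM ATP and 0.05% digitonin. Lysate (5 μg protein, in buffer with 2 mM ATP and glycerol) was preincubated with inhibitor for 1 h at 37 °C, then with a cocktail of three fluorescent ABPs for 1 h. In-gel fluorescence densitometry was normalized to mock. IC50 came from the mean of three experiments.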
# [8] = biological target: T5, Proteasome subunit beta type-9 (Homo sapiens, UniProt P28065); test: Inhibition of 20S immunoproteasome beta 1 in human Raji cell lysates after 1 hr by competitive ABPP assay; type: subcellular, Lysate
# T5 sequence (P28065 whole entry): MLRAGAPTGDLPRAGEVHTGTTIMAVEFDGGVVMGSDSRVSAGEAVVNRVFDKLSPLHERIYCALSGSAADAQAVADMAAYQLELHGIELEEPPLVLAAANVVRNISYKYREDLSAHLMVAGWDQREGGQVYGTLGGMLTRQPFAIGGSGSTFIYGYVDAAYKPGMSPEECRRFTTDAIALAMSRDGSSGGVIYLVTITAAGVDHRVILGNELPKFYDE
# Summary of the method: as §2, with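 “h. […]” for “h.”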
# [9] = organism: Homo sapiens; test: Selectivity ratio of IC50 for 20S immunoproteasome beta 2 in human Raji cell lysates to IC50 for 20S constitutive proteasome beta 2 trypsin-like activity in human Raji cells; type: cell-based
# [10] = organism: Homo sapiens; test: Selectivity ratio of IC50 for 20S immunoproteasome beta 1 in human Raji cell lysates to IC50 for 20S constitutive proteasome beta 2 trypsin-like activity in human Raji cells; type: cell-based
# [11] = organism: Homo sapiens; test: Selectivity ratio of IC50 for 20S constitutive proteasome beta 1 caspase-like activity in human Raji cell lysates to IC50 for 20S constitutive proteasome beta 2 trypsin-like activity in human Raji cells; type: cell-based
# [12] = organism: Homo sapiens; test: Selectivity ratio of IC50 for 20S immunoproteasome beta 5 in human Raji cell lysates to IC50 for 20S constitutive proteasome beta 2 trypsin-like activity in human Raji cells; type: cell-based
# [13] = organism: Homo sapiens; test: Selectivity ratio of IC50 for 20S constitutive proteasome beta 5 chymotrypsin-like activity in human Raji cell lysates to IC50 for 20S constitutive proteasome beta 2 trypsin-like activity in human Raji cells; type: cell-based
# [14] = biological target: T6, Proteasome subunit beta type-7 (Homo sapiens, UniProt Q99436); test: Inhibition of 20S constitutive proteasome beta 2 trypsin-like activity in human RPMI8226 cell lysates after 1 hr by coomassie brilliant blue staining-based fluorescence assay; type: subcellular, Lysate
# T6 sequence (Q99436 whole entry): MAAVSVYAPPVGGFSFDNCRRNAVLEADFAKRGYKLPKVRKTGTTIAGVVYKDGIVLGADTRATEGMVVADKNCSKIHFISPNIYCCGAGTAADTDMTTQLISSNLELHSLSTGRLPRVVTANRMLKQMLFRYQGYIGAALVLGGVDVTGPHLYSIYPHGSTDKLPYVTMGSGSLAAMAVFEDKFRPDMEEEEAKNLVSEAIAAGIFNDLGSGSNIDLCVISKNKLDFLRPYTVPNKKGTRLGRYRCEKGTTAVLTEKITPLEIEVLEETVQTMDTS
# [15] = biological target: T1, Proteasome subunit beta type-10; test: Inhibition of 20S immunoproteasome beta 2 in human RPMI8226 cell lysates after 1 hr by coomassie brilliant blue staining-based fluorescence assay; type: subcellular, Lysate
# [16] = biological target: T3, Proteasome subunit beta type-8; test: Inhibition of 20S immunoproteasome beta 5 in human RPMI8226 cell lysates after 1 hr by coomassie brilliant blue staining-based fluorescence assay; type: subcellular, Lysate
# Summary of the method: as §1, with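 “Living RPMI-8226 cells were grown in RPMI-1640 with 10% FCS. Cells” for “Cells”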
# [17] = biological target: T5, Proteasome subunit beta type-9; test: Inhibition of 20S immunoproteasome beta 1 in human RPMI8226 cell lysates after 1 hr by coomassie brilliant blue staining-based fluorescence assay; type: subcellular, Lysate
# Summary of the method: as §1, with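 “Living RPMI-8226 cells were grown in RPMI-1640 with 10% FCS. Cells” for “Cells”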
# [18] = biological target: T7, Proteasome subunit beta type-10 (Homo sapiens) (UniProt P40306); test: Binding affinity to 20S immunoproteasome beta 2 in human Raji cell lysates at 3 uM by ABPP assay; type: subcellular; settings: Lysate
# T7 sequence (whole entry): T1 sequence (P40306 whole entry)
# Summary of the method: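 Raji lysate (5 μg total protein, Tris pH 7.5, DTT, MgCl₂, glycerol, 2 mM ATP) was labeled with the BODIPY(FL) probe for 1 h at 37 °C. […] The wet gel was scanned at Cy2 settings.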
SMILES,IC50 [1] [µM],Ratio IC50 [2],IC50 [3] [µM],IC50 [4] [µM],IC50 [5] [µM],IC50 [6] [µM],IC50 [7] [µM],IC50 [8] [µM],Ratio IC50 [9],Ratio IC50 [10],Ratio IC50 [11],Ratio IC50 [12],Ratio IC50 [13],IC50 [14] [µM],IC50 [15] [µM],IC50 [16] [µM],IC50 [17] [µM],Activity [18]
COC[C@H](NC(=O)[C@H](CC(C)C)NC(=O)c1cnc(C)s1)C(=O)N[C@H](/C=C/S(C)(=O)=O)Cc1ccc(CN)cc1,> 1,> 14,4,> 10,45.3,57.1,> 100,> 100,52,> 1300,> 1300,740,590,> 10,> 10,> 10,> 10,–
CC(C)C[C@H](NC(=O)[C@H](Cc1ccccc1)N=[N+]=[N-])C(=O)NCC(=O)N[C@H](/C=C/S(C)(=O)=O)Cc1ccc(CN)cc1,5.9,224,2.5,> 10,8.6,12.7,> 100,> 100,54,> 2200,> 2200,187,276,> 10,> 10,> 10,> 10,–
COC1CCC(C[C@H](NC(=O)c2cnc(C)s2)C(=O)N[C@@H](CC(C)C)C(=O)N[C@H](/C=C/S(C)(=O)=O)Cc2ccc(CN)cc2)CC1 (some centres undefined),> 1,> 4,3.1,> 10,> 100,> 100,> 100,> 100,7,> 220,> 220,> 220,> 220,> 10,> 10,> 10,> 10,–
CC1=CC(C)=N/C1=C(/CCCCc1cn(CCOc2ccc(C[C@H](NC(=O)[C@H](C)NC(=O)CN3CCOCC3)C(=O)N[C@@H](CC3CCCC4CCCCC43)C(=O)[C@@]3(C)CO3)cc2)nn1)c1c(C)cc(C)n1B(F)F (some centres undefined),–,–,–,–,–,–,–,–,–,–,–,–,–,–,–,–,–,Active
COc1ccc(C[C@H](NC(=O)[C@H](C)NC(=O)CN2CCOCC2)C(=O)N[C@@H](C[C@@H]2CCCC3CCCCC32)C(=O)[C@@]2(C)CO2)cc1 (some centres undefined),–,–,–,–,> 100,> 100,> 100,> 100,–,–,–,–,–,–,–,–,–,–
CC(C)C[C@H](NC(=O)[C@H](Cc1ccccc1)N=[N+]=[N-])C(=O)N[C@H](C(=O)N[C@H](/C=C/S(C)(=O)=O)Cc1ccc(CN)cc1)[C@@H](C)O,0.33,–,0.11,> 10,0.75,2.1,> 100,> 100,–,–,–,–,–,–,> 10,> 10,> 10,–
COc1ccc(C[C@H](NC(=O)[C@H](C)NC(=O)CN2CCOCC2)C(=O)N[C@@H](CC2CCCC3CCCCC32)C(=O)[C@@]2(C)CO2)cc1 (some centres undefined),–,–,–,–,> 100,> 100,> 100,> 100,–,–,–,–,–,–,–,–,–,–
CC(C)C[C@H](NC(=O)[C@H](Cc1ccccc1)N=[N+]=[N-])C(=O)N[C@@H](CO)C(=O)N[C@H](/C=C/S(C)(=O)=O)Cc1ccc(CN)cc1,0.525,–,0.23,> 10,1.4,2.2,> 100,> 100,–,–,–,–,–,–,> 10,> 10,> 10,–
CC(C)C[C@H](NC(=O)c1cnccn1)C(=O)N[C@@H](CC(C)C)C(=O)N[C@H](/C=C/S(C)(=O)=O)Cc1ccc(CN)cc1,6.5,40,2.9,> 10,> 100,> 100,> 100,> 100,17,> 600,> 600,> 600,> 600,> 10,> 10,> 10,> 10,–
Cc1ncc(C(=O)N[C@@H](CC2CCCCC2)C(=O)N[C@@H](CC(C)C)C(=O)N[C@H](/C=C/S(C)(=O)=O)Cc2ccc(CN)cc2)s1,0.54,30,0.42,> 10,> 100,> 100,> 100,> 100,6,> 1500,> 1500,> 1500,> 1500,> 10,> 10,> 10,> 10,–
